# Measured values from ChEMBL document CHEMBL4732121, “Imidazo[1,2-a]quinoxalines for melanoma treatment with original mechanism of action” (Eur J Med Chem, 2021).
# Tested on: A-375
# Assay: Antiproliferative activity against human A-375 cells assessed as reduction in cell viability measured after 96 hrs by MTT assay
# Type: functional, cell-based
# Details: Homo sapiens, A-375, 96 h
# Outline: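 A375 cells in RPMI-1640 with 10% heat-inactivated FBS, 2 mM L-glutamine and antibiotics, 37°C, 5% CO₂. Seeded at 5000 cells/well and attached overnight, then exposed to 10⁻⁵–3.2.10⁻⁹ M in 0.15% DMSO/medium for 96 h. MTT at 0.5 mg/ml final for 4 h, formazan dissolved in 10% SDS/0.01 M HCl, OD 570 nm. At least three experiments in triplicate; IC50 from sigmoidal dose–response curves.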
row,Structure (SMILES),IC50
1,COc1ccc(-c2cnc3c(NCCCCCCNC(=O)OC(C)(C)C)nc4ccccc4n23)cc1OC,> 10 µM
2,CNc1nc2ccccc2n2c(Br)cnc12,2.35 µM
3,NCCCCCCNc1nc2ccccc2n2c(-c3ccc(O)c(O)c3)cnc12,5.69 µM
4,COc1ccc(-c2cnc3c(N)nccn23)cc1OC,> 10 µM
5,COc1ccc(-c2cnc3c(NCCNC(=O)OC(C)(C)C)nc4ccccc4n23)cc1OC,> 10 µM
6,NCCCNc1nc2ccccc2n2c(-c3ccc(O)c(O)c3)cnc12,5.59 µM
7,Oc1ccc(-c2cnc3c(N4CCNCC4)nc4ccccc4n23)cc1O,> 10 µM
8,Oc1ccc(-c2cnc3c(O)nc4ccccc4n23)cc1O,> 10 µM
9,COc1ccc(-c2cnc3c(N4CCN(C(=O)OC(C)(C)C)CC4)nc4ccccc4n23)cc1OC,> 10 µM
10,CNc1nc2cc(C(F)(F)F)ccc2n2c(-c3ccc(O)c(O)c3)cnc12,6.91 µM

# Now those with a lower IC50, led by results:
row,IC50,Structure (SMILES)
1,0.199 µM,CNc1nc2cc(OC(F)(F)F)ccc2n2c(-c3ccc(O)c(O)c3)cnc12
2,0.06 µM,Nc1nc2ccccc2n2c(-c3ccc(O)c(O)c3)cnc12
3,1.28 µM,NCCNc1nc2ccccc2n2c(-c3ccc(O)c(O)c3)cnc12
4,0.414 µM,COc1ccc(-c2cnc3c(N(C)C)nc4ccccc4n23)cc1OC
